In ChEMBL document CHEMBL3351454, “Design, synthesis, antimicrobial evaluation and molecular docking studies of some new thiophene, pyrazole and pyridone derivatives bearing sulfisoxazole moiety” (2014):
Values after ≈ are worked out from the molar mass of the structure shown.

How the values were obtained:
Format in all cases: functional
Klebsiella pneumoniae [1] = test: Antimicrobial activity against Klebsiella pneumoniae RCMB 010093 assessed as inhibition zone at 5 mg/ml after 24 hrs; settings: for zone of inhibition at 5000 µg/mL: RCMB 010093, 24 h, read-out: IZ
Outline: (§1)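 Agar diffusion on nutrient agar seeded with 10^6 CFU/mL bacteria. Filter-paper disks were loaded with 100 µL of a 5 mg/mL compound solution in DMF, with a DMF-only control. Incubation was 37 °C for 24 h. Inhibition zone in mm (mean ± SD, triplicate plates) was measured beyond the 6 mm diameter.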

Streptococcus pneumoniae [2] = test: Antimicrobial activity against Streptococcus pneumoniae RCMB 010010 assessed as inhibition zone at 5 mg/ml after 24 hrs; settings: RCMB 010010, 24 h, read-out: IZ; outline: as §1
Bacillus subtilis [3] = test: Antimicrobial activity against Bacillis subtilis RCMB 010067 assessed as absence of turbidity after 24 hrs; settings: RCMB 010067, 24 h
Outline: (§2)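 Broth microdilution in Müller–Hinton broth. DMF stocks at 1000 µg/mL were diluted in broth to give twofold serial dilutions over 500–0.007 µg/mL. Bacterial inoculum was about 10^6 CFU/mL in 96-well plates, sealed and incubated at 37 °C for 24 h in a humid chamber. MIC was taken as the lowest concentration with no visible turbidity. DMF and uninoculated-medium controls were included. Only compounds giving zones >10 mm were tested.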

Escherichia coli [4] = test: Antimicrobial activity against Escherichia coli RCMB 010052 assessed as absence of turbidity after 24 hrs; outline: as §2
[5] = tested on: Staphylococcus epidermidis; test: Antimicrobial activity against Staphylococcus epidermidis RCMB 010024 assessed as inhibition zone at 5 mg/ml after 24 hrs; settings: RCMB 010024, 24 h, read-out: IZ; outline: as §1
Streptococcus pneumoniae [6] = test: Antimicrobial activity against Streptococcus pneumoniae RCMB 010010 assessed as absence of turbidity after 24 hrs; settings: RCMB 010010, 24 h; outline: as §2
Escherichia coli [7] = test: Antimicrobial activity against Escherichia coli RCMB 010052 assessed as inhibition zone at 5 mg/ml after 24 hrs; settings: RCMB 010052, 24 h, read-out: IZ; outline: as §1
Klebsiella pneumoniae [8] = test: Antimicrobial activity against Klebsiella pneumoniae RCMB 010093 assessed as absence of turbidity after 24 hrs; outline: as §2
Aspergillus fumigatus [9] = test: Antifungal activity against Aspergillus fumigatus RCMB 02568 assessed as absence of turbidity after 48 hrs; settings: RCMB 02568, 48 h
Outline: (§3)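 Broth microdilution in Sabouraud liquid medium. DMF stocks at 1000 µg/mL were diluted in broth to give twofold serial dilutions over 500–0.007 µg/mL. Fungal inoculum was about 10^4 CFU/mL in 96-well plates, sealed and incubated at 25 °C for 48 h in a humid chamber. MIC was taken as the lowest concentration with no visible turbidity. DMF and uninoculated-medium controls were included.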

[10] = tested on: Syncephalastrum racemosum; test: Antifungal activity against Syncephalastrum racemosum RCMB 05922 assessed as absence of turbidity after 48 hrs; settings: RCMB 05922, 48 h
Bacillus subtilis [11] = test: Antimicrobial activity against Bacillis subtilis RCMB 010067 assessed as inhibition zone at 5 mg/ml after 24 hrs; settings: RCMB 010067, 24 h, read-out: IZ; outline: as §1
Aspergillus fumigatus [12] = test: Antifungal activity against Aspergillus fumigatus RCMB 02568 assessed as inhibition zone at 5 mg/ml after 48 hrs; settings: RCMB 02568, 48 h, read-out: IZ
Outline: (§4)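 Disk diffusion on nutrient agar seeded with 10^4 CFU/mL fungus. Sterile filter-paper disks carried 100 µL of a 5 mg/mL DMF solution, and DMF alone served as control. Plates were incubated at 25 °C for 48 h. Mean inhibition zone in mm ± SD was read beyond the 6 mm diameter, in triplicate.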

Geotrichum candidum [13] = test: Antifungal activity against Geotrichum candidum RCMB 05097 assessed as absence of turbidity after 48 hrs; settings: RCMB 05097, 48 h; outline: as §3
Geotrichum candidum [14] = test: Antifungal activity against Geotrichum candidum RCMB 05097 assessed as inhibition zone at 5 mg/ml after 48 hrs; settings: RCMB 05097, 48 h, read-out: IZ; outline: as §4
[15] = tested on: Staphylococcus epidermidis; test: Antimicrobial activity against Staphylococcus epidermidis RCMB 010024 assessed as absence of turbidity after 24 hrs; settings: RCMB 010024, 24 h; outline: as §2
[16] = tested on: Syncephalastrum racemosum; test: Antifungal activity against Syncephalastrum racemosum RCMB 05922 assessed as inhibition zone at 5 mg/ml after 48 hrs; settings: RCMB 05922, 48 h, read-out: IZ
Proteus vulgaris [17] = test: Antimicrobial activity against Proteus vulgaris RCMB 010085 assessed as inhibition zone at 5 mg/ml after 24 hrs; outline: as §1
Proteus vulgaris [18] = test: Antimicrobial activity against Proteus vulgaris RCMB 010085 assessed as absence of turbidity after 24 hrs; outline: as §2

Compound | zone of inhibition at 5000 µg/mL (Klebsiella pneumoniae [1]) | zone of inhibition at 5000 µg/mL (Streptococcus pneumoniae [2]) | MIC (Bacillus subtilis [3]) | MIC (Escherichia coli [4]; RCMB 010052, 24 h) | zone of inhibition at 5000 µg/mL [5] | MIC (Streptococcus pneumoniae [6]) | zone of inhibition at 5000 µg/mL (Escherichia coli [7]) | MIC (Klebsiella pneumoniae [8]; RCMB 010093, 24 h) | MIC (Aspergillus fumigatus [9]) | MIC [10] | zone of inhibition at 5000 µg/mL (Bacillus subtilis [11]) | zone of inhibition at 5000 µg/mL (Aspergillus fumigatus [12]) | MIC (Geotrichum candidum [13]) | zone of inhibition at 5000 µg/mL (Geotrichum candidum [14]) | MIC [15] | zone of inhibition at 5000 µg/mL [16] | also measured
Cc1noc(NS(=O)(=O)c2ccc(NC(=O)c3c(Nc4ccccc4)sc(C#N)c3N)cc2)c1C | 13.6 mm | 15.2 mm | 15.6 µg/mL (≈ 30.7 µM) | 500 µg/mL (≈ 983 µM) | 14.2 mm | 62.5 µg/mL (≈ 123 µM) | 11.2 mm | 125 µg/mL (≈ 246 µM) | 31.2 µg/mL (≈ 61.4 µM) | 62.5 µg/mL (≈ 123 µM) | 17.4 mm | 16.3 mm | 15.6 µg/mL (≈ 30.7 µM) | 17.3 mm | 125 µg/mL (≈ 246 µM) | 15.2 mm | 
Cc1noc(NS(=O)(=O)c2ccc(NC(=O)/C(C#N)=C/c3ccco3)cc2)c1C | 15 mm | 16.9 mm | 15.6 µg/mL (≈ 37.9 µM) | 0.12 µg/mL (≈ 0.291 µM) | 16.2 mm | 15.6 µg/mL (≈ 37.9 µM) | 14.9 mm | 0.12 µg/mL (≈ 0.291 µM) | 125 µg/mL (≈ 303 µM) | 500 µg/mL (≈ 1210 µM) | 17.4 mm | 13.9 mm | 62.5 µg/mL (≈ 152 µM) | 14.6 mm | 31.2 µg/mL (≈ 75.8 µM) | 12.1 mm | 
CCOc1ccc(N/N=C(\C#N)C(=O)Nc2ccc(S(=O)(=O)Nc3onc(C)c3C)cc2)cc1 | 16.3 mm | 19.6 mm | 1.95 µg/mL (≈ 4.04 µM) | 31.2 µg/mL (≈ 64.8 µM) | 17.6 mm | 1.95 µg/mL (≈ 4.04 µM) | 15.9 mm | 31.2 µg/mL (≈ 64.8 µM) | 3.9 µg/mL (≈ 8.08 µM) | 3.9 µg/mL (≈ 8.08 µM) | 20 mm | 19.3 mm | 0.98 µg/mL (≈ 2.03 µM) | 21.4 mm | 7.81 µg/mL (≈ 16.2 µM) | 18.6 mm | 
COc1ccc(N/N=C(\C#N)C(=O)Nc2ccc(S(=O)(=O)Nc3onc(C)c3C)cc2)cc1 | 20.2 mm | 17.3 mm | 0.98 µg/mL (≈ 2.09 µM) | 31.2 µg/mL (≈ 66.7 µM) | 20.2 mm | 15.6 µg/mL (≈ 33.4 µM) | 15.9 mm | 1.95 µg/mL (≈ 4.16 µM) | 31.2 µg/mL (≈ 66.7 µM) | 3.9 µg/mL (≈ 8.32 µM) | 21.2 mm | 16.3 mm | 1.95 µg/mL (≈ 4.16 µM) | 19.8 mm | 1.95 µg/mL (≈ 4.16 µM) | 18.6 mm | 
C[C@@H]1[C@H](O)[C@@H](C)/C=C/C=C/C=C/C=C/C=C/C=C/C=C/[C@H](O[C@@H]2O[C@H](C)[C@@H](O)[C@H](N)[C@@H]2O)C[C@@H]2O[C@](O)(C[C@@H](O)C[C@@H](O)[C@H](O)CC[C@@H](O)C[C@@H](O)CC(=O)O[C@H]1C)C[C@H](O)[C@H]2C(=O)O [AMPHOTERICIN B] |  |  |  |  |  |  |  |  | 0.12 µg/mL (≈ 0.13 µM) | 7.81 µg/mL (≈ 8.45 µM) |  | 23.7 mm | 0.007 µg/mL (≈ 0.00758 µM) | 28.7 mm |  | 19.7 mm | 
Cc1noc(NS(=O)(=O)c2ccc(N)cc2)c1C [SULFISOXAZOLE] | 18.2 mm | 19.6 mm | 0.98 µg/mL (≈ 3.67 µM) | 62.5 µg/mL (≈ 234 µM) | 17.5 mm | 1.95 µg/mL (≈ 7.29 µM) | 15.2 mm | 7.81 µg/mL (≈ 29.2 µM) | 62.5 µg/mL (≈ 234 µM) | 125 µg/mL (≈ 468 µM) | 20.8 mm | 15.1 mm | 15.6 µg/mL (≈ 58.5 µM) | 16.8 mm | 7.81 µg/mL (≈ 29.2 µM) | 13.2 mm | 
Cc1noc(NS(=O)(=O)c2ccc(NC(=O)/C(C#N)=N/Nc3ccccc3)cc2)c1C | 19.1 mm | 15.5 mm | 7.81 µg/mL (≈ 17.8 µM) | 125 µg/mL (≈ 285 µM) | 19.8 mm | 62.5 µg/mL (≈ 143 µM) | 13.5 mm | 3.9 µg/mL (≈ 8.89 µM) | 15.6 µg/mL (≈ 35.6 µM) | 15.6 µg/mL (≈ 35.6 µM) | 18.4 mm | 16.5 mm | 7.81 µg/mL (≈ 17.8 µM) | 17.8 mm | 1.95 µg/mL (≈ 4.45 µM) | 17.3 mm | 
CC1(C)S[C@@H]2[C@H](NC(=O)[C@H](N)c3ccccc3)C(=O)N2[C@H]1C(=O)O [AMPICILLIN] |  | 23.8 mm | 0.24 µg/mL (≈ 0.687 µM) |  | 25.4 mm | 0.12 µg/mL (≈ 0.343 µM) |  |  |  |  | 32.4 mm |  |  |  | 0.06 µg/mL (≈ 0.172 µM) |  | 
Cc1noc(NS(=O)(=O)c2ccc(NC(=O)/C(C#N)=C/N(C)C)cc2)c1C | 17.1 mm | 20 mm | 0.98 µg/mL (≈ 2.52 µM) | 31.2 µg/mL (≈ 80.2 µM) | 18.2 mm | 1.95 µg/mL (≈ 5.01 µM) | 16.3 mm | 15.6 µg/mL (≈ 40.1 µM) | 7.81 µg/mL (≈ 20.1 µM) | 0.98 µg/mL (≈ 2.52 µM) | 21.4 mm | 18.3 mm | 0.98 µg/mL (≈ 2.52 µM) | 21.3 mm | 7.81 µg/mL (≈ 20.1 µM) | 21.1 mm | 
GENTAMICIN |  |  |  |  |  |  |  |  |  |  |  |  |  |  |  |  | inhibition zone (IZ) (Klebsiella pneumoniae [1]): 26.3 mm; MIC (Escherichia coli [4]): 1.95 µg/mL; inhibition zone (IZ) (Proteus vulgaris [17]): 23.4 mm; MIC (Klebsiella pneumoniae [8]): 0.03 µg/mL; MIC (Proteus vulgaris [18]): 0.24 µg/mL
